Source: PubChem BioAssay (several laboratories)
VIM-2 inhibitor: blocks Pseudomonas aeruginosa VIM-2 metallo-beta-lactamase. purified VIM-2, nitrocefin hydrolysis, epi-absorbance fluorescence. inhibition, % at 5.6 µM. 290,000 compounds, 0.89% hits;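 active = inhibition above the mean of all tested compounds plus 3 SD, cutoff set per screening run, cut at about 7.5% in these data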;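 also: red hydrolysis product quenches plate fluorescence so inhibitors raise well fluorescence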
PHOSPHO1 block: blocks human PHOSPHO1 phosphatase activity; Q8TCT1; recombinant PHOSPHO1, absorbance phosphatase assay; inhibition, % at 13.3 µM; 290,000 compounds, 1.1% hits; AID 1565; in the data active = inhibition above about 60%
Target sequence (Q8TCT1 whole entry, looked up): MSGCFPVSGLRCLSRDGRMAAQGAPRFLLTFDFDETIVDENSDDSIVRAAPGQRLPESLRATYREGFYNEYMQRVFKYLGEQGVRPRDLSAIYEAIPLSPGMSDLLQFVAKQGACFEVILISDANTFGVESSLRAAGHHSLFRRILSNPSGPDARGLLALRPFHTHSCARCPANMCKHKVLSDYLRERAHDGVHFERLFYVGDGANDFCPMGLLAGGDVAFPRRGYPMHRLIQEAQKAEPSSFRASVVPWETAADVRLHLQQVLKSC
ASAP1 inh: inhibitors of human ASAP1 ArfGAP activity | Q9ULH1 | ASAP1-stimulated ARF1 GTP hydrolysis, GDP FP detection | inhibition, % at 16.5 µM | 360,000 compounds, 0.19% hits | AID 624377; in the data active = inhibition above about 25%
Calb FLC: affects C. albicans growth with fluconazole. C. albicans CaCi-2 + fluconazole, Alamar Blue growth, 48 h. growth inhibition, % (test concentration not listed). 300,000 compounds, 0.57% hits. AID 1979;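 active = growth inhibition above about 58% in most replicates, limit read from the data, passing the limit was not always enough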;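 also: all wells also contain fluconazole at 8 µg/ml as a sub-toxic cotreatment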
IMP-1 inh: inhibitors of Pseudomonas aeruginosa IMP-1 metallo-beta-lactamase | purified IMP-1, nitrocefin hydrolysis, epi-absorbance fluorescence | inhibition, % at 5.6 µM | 290,000 compounds, 0.45% hits | AID 1556;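 active = inhibition above the mean plus 3 SD of all compounds in the same screening run, cut at about 4.5% in these data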
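System – purified recombinant IMP-1 beta-lactamase · Input – IMP-1 dispensed at 0.2 nM · Timing – 15 min preincubation plus 25 min reaction at 25 °C · Signal – Epi-absorbance fluorescence, 480 nm excitation, 530 nm emission · Measure – percent IMP-1 inhibition derived from blank-referenced optical density · Controls – Enzyme-plus-DMSO low control, enzyme-free DMSO high control · Replication – singlicate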
ARFGAP1 inhibitor: inhibitors of rat ARFGAP1. Arfgap1-stimulated ARF1 GTP hydrolysis, GDP FP detection. AID 651572. Q62848. 360,000 compounds, 0.26% hits. inhibition, % at 16.5 µM;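 active = inhibition above a per-plate limit, mean inhibition of low control wells plus 3 SD, cut at about 25% in these data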
Target sequence (Q62848 1-136 limits assumed): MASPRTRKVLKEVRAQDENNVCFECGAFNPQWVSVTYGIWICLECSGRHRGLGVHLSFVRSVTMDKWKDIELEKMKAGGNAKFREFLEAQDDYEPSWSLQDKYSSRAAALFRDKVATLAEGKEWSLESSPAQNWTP
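Material: rat Arfgap1 catalytic domain, aa 1-136; also added: human ARF1(Δ1-17)-GTP substrate; compound dosing: one concentration, 16.5 µM, DMSO 1.26%; incubation: GTP hydrolysis reaction 2 h at 25 °C; measured by: Tracer-displacement fluorescence polarization with EDTA stop, 620/688 nm; evaluation: % inhibition from polarization; repeats: one replicate per compound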
Large screens that a line does not name were inactive. A selection: hits, their analogues and other compounds. The true share with any hit is near 2.6%.

COc1cc(NC(=S)NC(=O)c2ccc(C)cc2C)ccc1NC(=O)c1cccs1	PHOSPHO1 block 61.9
CCCC(=O)NC(c1ccccc1Cl)c1ccc2cccnc2c1O (stereo unspecified)	Calb FLC 83
O=C(NCc1ccccc1)c1ccc(Cn2cc(C(F)(F)F)ccc2=O)cc1	none
CC(C)OCCCn1c(=O)c2ccccc2n2c(CCC(=O)N3CCN(c4ccccn4)CC3)nnc12	none
CCCCC(=O)NC(c1ccc(OC)cc1)c1ccc2cccnc2c1O (stereo unspecified)	none (no result: VIM-2 inhibitor, PHOSPHO1 block, Calb FLC, IMP-1 inh)
CCCn1c(=N)c(C#N)cc2c(=O)n3ccccc3nc21	none
COc1cc(OC)cc(-c2n[nH]c(=S)n2-c2ccc3c(c2)OCCO3)c1	VIM-2 inhibitor 8.1
CCOC(=O)CN1C(=O)C(O)(CC(=O)c2cccc(OC)c2)c2ccccc21 (stereo unspecified)	ARFGAP1 inhibitor 26
C[C@@H]1CN([C@@H](C)CO)C(=O)CCCn2nncc2CO[C@@H]1CN(C)C(=O)Cc1ccccc1	none (no result: VIM-2 inhibitor, PHOSPHO1 block, Calb FLC, IMP-1 inh)
Cc1ccc(-n2c(Cc3cccn3C)nnc2SCC(=O)N2CCN(c3ccccc3)CC2)cc1	PHOSPHO1 block 77
C[C@@H]1CN(S(=O)(=O)C(C)(C)C)[C@@H](CCO)/C1=C\CCO	none (no result: VIM-2 inhibitor, PHOSPHO1 block, Calb FLC, IMP-1 inh)
COc1ccc(CCC(=O)Nc2sc(C(=O)N(C)C)c(C)c2C#N)cc1	none (no result: PHOSPHO1 block)
Cc1cc(C)n2c3c(c(C#N)c2n1)CCCC3	VIM-2 inhibitor 7.7
CC(Cl)C(=O)N1c2ccccc2CCc2ccccc21 (stereo unspecified)	none (no result: PHOSPHO1 block)
Cn1c(=N)c(S(=O)(=O)c2ccc(F)cc2)cc2c(=O)n3ccccc3nc21	none
COC(=O)Nc1ccc2c(c1)N(C(=O)CCN1CCN3CCCC3C1)c1ccccc1S2 (stereo unspecified)	PHOSPHO1 block 66
CN1CCN(c2ncnc3c2ncn3[C@H]2CN(Cc3cccnc3)C[C@@H](CO)O2)CC1	none (no result: VIM-2 inhibitor, PHOSPHO1 block, Calb FLC, IMP-1 inh)
O=C(NCC1CCN(C(=O)C(=O)c2cc3ccccc3o2)CC1)c1ccncc1	none (no result: VIM-2 inhibitor, PHOSPHO1 block, Calb FLC, IMP-1 inh)
O=C(CN1C(=O)S/C(=C\c2ccc(-c3cc(C(=O)O)ccc3Cl)o2)C1=O)Nc1ccc2c(c1)OCO2	IMP-1 inh 17
COc1cccc(C2CC(=O)N3CN(c4cccc(Cl)c4C)CSC3=C2C#N)c1OC (stereo unspecified)	PHOSPHO1 block 88
Nc1cc(N)nc(SCCN2CCCCC2)n1	none
COc1ccc(NC(=O)Nc2ccc3nc([C@@H]4O[C@H](CO)[C@@H](O)[C@H](O)[C@H]4O)[nH]c3c2)cc1OC1CCCC1	none (no result: VIM-2 inhibitor, PHOSPHO1 block, Calb FLC, IMP-1 inh)
CN1CCc2c(OCc3ccc(F)cc3)cccc2C1=O	IMP-1 inh 23
O=C(CCCN1C(=O)/C(=C/c2cccs2)SC1=S)Nc1ccc(O)c(C(=O)O)c1	VIM-2 inhibitor 9.7 (no result: ASAP1 inh, Calb FLC, ARFGAP1 inhibitor)
O=S(=O)(NCC(c1cccnc1)N1CCN(Cc2ccccc2)CC1)c1cc(F)ccc1F (stereo unspecified)	PHOSPHO1 block 71
Cc1ccc(NC2=NC(c3ccc(O)cc3)n3c(nc(C)cc3=O)N2)cc1 (stereo unspecified)	none
Cc1[nH]c2ccccc2c1CC(=O)Nc1ccc(N(C)c2cccnc2)c(-c2cccc(Cl)c2)c1	none (no result: VIM-2 inhibitor, PHOSPHO1 block, Calb FLC, IMP-1 inh)
O=C(/C=C/c1cccc(Cl)c1)c1ccc([N+](=O)[O-])o1	Calb FLC 88 (no result: VIM-2 inhibitor, PHOSPHO1 block, IMP-1 inh)
Cc1csc(N/N=C/c2ccc(O)c([N+](=O)[O-])c2)n1	PHOSPHO1 block 93
COC(=O)[C@]12C[C@H](CC(=O)NCC34CC5CC(CC(C5)C3)C4)C(=O)N(Cc3ccccc3)C1=C[C@H](C(C)C)O[C@@H]2C1CC1	none (no result: VIM-2 inhibitor, PHOSPHO1 block, Calb FLC, IMP-1 inh)
C/C(CCc1ccccc1)=N\NC(=S)NCCc1ccccc1	none
O=C(COC(=O)/C=C/c1cccc(F)c1)NCc1ccc2c(c1)OCO2	none (no result: VIM-2 inhibitor, PHOSPHO1 block, Calb FLC, IMP-1 inh)
COc1ccc(OC)c(-n2c(-c3ccc(O)cc3O)n[nH]c2=S)c1	none
CC(C)(C)c1cc(-c2n[nH]c(=S)n2-c2ccc(Cl)cc2)n[nH]1	none
O=C(Nc1nc(-c2ccccn2)cs1)C1COc2ccccc2O1 (stereo unspecified)	none (no result: Calb FLC)
O=C(CSc1n[nH]c(-c2ccccn2)n1)Nc1ccccc1F	VIM-2 inhibitor 9.6
